PMC8343189 (Acta Pharmaceutica Sinica. B, 2020)

Columns and labels:
ANO1 [1] = molecular target: T1, ANO1 (Homo sapiens, UniProt Q5XXA6, DEL476-501); assay: ANO1 whole-cell patch clamp in ANO1-overexpressing FRT cells; assay type: cell-based; conditions: 30 μmol/L, ANO1 activated by 1 μmol/L intracellular Ca^2+
T1 sequence (Q5XXA6 with tags, fused parts or gaps isoform Q5XXA6-5 DEL539-564): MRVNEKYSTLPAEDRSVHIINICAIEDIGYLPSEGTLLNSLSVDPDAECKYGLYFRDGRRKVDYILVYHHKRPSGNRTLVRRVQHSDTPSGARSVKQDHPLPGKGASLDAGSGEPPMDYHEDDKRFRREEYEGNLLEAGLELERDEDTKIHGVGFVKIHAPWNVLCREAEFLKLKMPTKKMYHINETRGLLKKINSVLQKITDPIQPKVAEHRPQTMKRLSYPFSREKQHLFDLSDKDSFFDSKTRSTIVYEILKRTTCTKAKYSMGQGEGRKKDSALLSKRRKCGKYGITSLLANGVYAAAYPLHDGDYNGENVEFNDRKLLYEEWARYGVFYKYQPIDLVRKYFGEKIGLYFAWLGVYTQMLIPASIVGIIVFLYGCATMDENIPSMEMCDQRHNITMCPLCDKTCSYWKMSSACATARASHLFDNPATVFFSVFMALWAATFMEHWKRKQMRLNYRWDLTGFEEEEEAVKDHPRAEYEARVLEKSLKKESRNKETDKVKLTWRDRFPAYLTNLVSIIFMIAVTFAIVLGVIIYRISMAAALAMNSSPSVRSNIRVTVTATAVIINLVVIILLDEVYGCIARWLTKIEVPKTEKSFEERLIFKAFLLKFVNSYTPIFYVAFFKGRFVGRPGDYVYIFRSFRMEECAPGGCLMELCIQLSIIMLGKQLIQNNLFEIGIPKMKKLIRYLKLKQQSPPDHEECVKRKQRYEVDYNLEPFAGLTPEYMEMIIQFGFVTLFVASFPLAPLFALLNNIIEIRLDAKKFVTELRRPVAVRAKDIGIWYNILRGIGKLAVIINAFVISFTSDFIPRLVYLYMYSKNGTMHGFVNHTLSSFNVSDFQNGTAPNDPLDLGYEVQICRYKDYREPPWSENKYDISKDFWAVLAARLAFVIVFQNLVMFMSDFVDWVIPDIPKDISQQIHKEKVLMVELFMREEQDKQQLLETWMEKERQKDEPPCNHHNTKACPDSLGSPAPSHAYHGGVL

ANO1 [2] = molecular target: T1, ANO1; assay: YFP fluorescence quenching assay in ANO1-overexpressing FRT cell line; assay type: cell-based
[3] = system: intracellular Ca^2+ concentration; assay: Intracellular Ca^2+ fluorescence; assay type: cell-based; conditions: 30 μmol/L compound, 200 μmol/L ATP, Cal520, control 2.3 folds
ANO2 = molecular target: T2, ANO2 (Homo sapiens, UniProt Q9NQ90); assay: ANO2 whole-cell patch clamp in HEK293 cells transiently expressing ANO2; assay type: cell-based; conditions: 30 μmol/L
T2 sequence (Q9NQ90 1-998): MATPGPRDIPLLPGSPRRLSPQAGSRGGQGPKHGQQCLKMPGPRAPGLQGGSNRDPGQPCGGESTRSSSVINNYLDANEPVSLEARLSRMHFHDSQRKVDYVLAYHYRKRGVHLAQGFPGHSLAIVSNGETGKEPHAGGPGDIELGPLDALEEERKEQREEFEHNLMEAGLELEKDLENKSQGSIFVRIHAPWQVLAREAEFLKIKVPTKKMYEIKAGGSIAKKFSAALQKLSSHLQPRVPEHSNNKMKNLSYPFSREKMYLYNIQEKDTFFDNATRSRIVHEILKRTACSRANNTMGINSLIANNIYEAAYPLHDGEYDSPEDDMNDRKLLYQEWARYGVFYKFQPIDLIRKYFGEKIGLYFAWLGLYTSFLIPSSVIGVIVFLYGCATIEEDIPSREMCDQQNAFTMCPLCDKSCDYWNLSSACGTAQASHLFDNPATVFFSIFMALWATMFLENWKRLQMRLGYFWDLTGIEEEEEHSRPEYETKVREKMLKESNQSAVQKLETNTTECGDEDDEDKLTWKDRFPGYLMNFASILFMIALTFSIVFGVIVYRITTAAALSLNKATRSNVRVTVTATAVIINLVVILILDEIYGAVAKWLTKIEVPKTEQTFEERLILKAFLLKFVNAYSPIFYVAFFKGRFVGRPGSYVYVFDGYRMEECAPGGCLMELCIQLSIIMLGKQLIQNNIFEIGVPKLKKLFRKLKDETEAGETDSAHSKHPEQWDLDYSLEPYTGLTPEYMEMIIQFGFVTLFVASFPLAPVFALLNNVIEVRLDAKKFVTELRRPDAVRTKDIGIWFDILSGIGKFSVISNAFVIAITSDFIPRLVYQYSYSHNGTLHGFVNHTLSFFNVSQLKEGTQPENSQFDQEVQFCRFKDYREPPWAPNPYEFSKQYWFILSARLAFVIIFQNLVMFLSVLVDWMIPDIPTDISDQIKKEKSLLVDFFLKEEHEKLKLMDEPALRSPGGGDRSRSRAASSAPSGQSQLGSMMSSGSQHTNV
In short: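 HEK293 cells transiently transfected with the ANO2 gene; whole-cell patch clamp at room temperature, pipette solution at pCa2+ 6.0. Cells held at −40 mV, stepped from […] in +20 mV increments for 500 ms, then repolarized to −80 mV for 250 ms, every 15 s. Currents recorded before and after 30 μmol/L test compound; an ANO1-selective inhibitor and a pan-inhibitor served as controls.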

[4] = Stability under different pH conditions; assay type: physicochemical; conditions: 37 °C, 100 μmol/L, mean ± SD, n = 3
In short: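 Test compound diluted to 100 μmol/L in phosphate buffers at pH 1.0, 4.0, 6.8, 7.4 and 9.0 and held in a 37 °C water bath. HPLC−UV peak area measured at 0, 2 and 5 h; residual expressed relative to the 0 h peak area.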

MDCK cells permeability = assay type: in vitro ADME, canine; conditions: dog, MDCK
In short: (§1)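 Transwell with a resistance-stable MDCK monolayer; compound added to the upper chamber, HBSS in the lower chamber. Incubated 120 min at 37 °C, 5% CO2. Lower-chamber concentration measured by LC−MS. Papp derived from amount transported per time, membrane area and initial upper-chamber concentration. Mean ± SD, n = 3.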

MDCK cells = MDCK cells permeability; assay type: in vitro ADME, canine; conditions: oral bioavailability prediction from MDCK permeability
In short: as §1

CHO cells = assay: SRB proliferative cytotoxicity in CHO cells; assay type: cell-based, Chinese Hamster; conditions: 1 and 3 μmol/L, 72 h
In short: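 CHO cells in DMEM with 10% FBS, seeded overnight, then exposed to test compound or DMSO vehicle for 72 h. Cells fixed with 10% TCA for 1 h at 4 °C and stained with 0.4% SRB in 1% acetic acid for 15 min in the dark. Washed with acetic acid, dye dissolved in 10 mmol/L Tris-base, absorbance read at 540 nm. n = 3, mean ± SEM, t-test vs DMSO control.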

C57BL/6 male mice = assay: Acute toxicity in mice, i.g.; assay type: in vivo
In short: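 Male C57BL/6 mice, 6–8 weeks, 18–22 g, 7 per group, received a single intragastric dose of 1000 mg/kg. Vehicle was 5% DMSO + 10% […] + 85% saline (v/v), adjusted to pH 8.0 with NaOH. Survival was monitored daily for 3 days.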

SD rats [5] = assay: Formalin test on rat; assay type: in vivo
In short: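 30 min later, 50 μL 5% formalin injected into the left paw; controls received saline. Foot lifts counted over phase 1 (0–10 min) and phase 2 (10–60 min). Mean ± SD; ANOVA vs vehicle.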

SD rats [6] = assay: Chronic constriction injury model; assay type: in vivo; conditions: 40 mg/kg i.g., rat CCI, Electronic Von Frey, vehicle 11.5

O=C(O)c1c(-c2ccc(Cl)cc2)csc1NC(=O)c1cccc2ccccc12 [Compound 42, 2-(1-Naphthamido)-4-(4-chlorophenyl) thiophene-3-carboxylic acid]
CaCC current (ANO1 [1]): significantly suppressed the CaCC current | IC50 (ANO1 [2]): 790 nM | maximum relative fluorescence units (RFU) vs initial value (Ca^2+ influx) [3]: 1.9 folds | effect on ANO2 induced CaCC current (ANO2; HEK293 cells expressing ANO2): little effect | ANO1/ANO2 selectivity (ANO2; compared with Ani9 and CaCCinh-A01): slightly weaker than that of Ani9 but much higher than that of CaCCinh-A01 | 5 h residual compound under different pH (%) pH 1.0 ([4]; pH 1.0, 5 h): 99.0 ± 4.6% | 5 h residual compound under different pH (%) pH 4.0 ([4]; pH 4.0, 5 h): 99.4 ± 4.4% | 5 h residual compound under different pH (%) pH 6.8 ([4]; pH 6.8, 5 h): 99.2 ± 4.9% | 5 h residual compound under different pH (%) pH 7.4 ([4]; pH 7.4, 5 h): 99.4 ± 3.5% | 5 h residual compound under different pH (%) pH 9.0 ([4]; pH 9.0, 5 h): 99.5 ± 0.9% | Papp at 120 min (MDCK cells permeability): 13.8 ×10⁻⁶ cm/s | F prediction (%) (MDCK cells): >70% | effect on CHO cell proliferation (CHO cells): weak effect | survival and acute toxic response (C57BL/6 male mice; 1000 mg/kg i.g., 72 h, C57BL/6 male mice): All mice survived and no intense acute toxic response | safe dose (C57BL/6 male mice; i.g. administration, mice): ≤ 1000 mg/kg | analgesic effect in phase 2 compared with vehicle (SD rats [5]; 80 mg/kg i.g., phase 2): significant analgesic effect | number of foot lifts, phase 2 (SD rats [5]; 80 mg/kg i.g., phase 2, vehicle 121 foot lifts): 70 foot lifts | effect on number of foot lifts, phase 1 (SD rats [5]; i.g., compared with the vehicle group, phase 1): not phase 1 | PTI, pain threshold rate change (%) of 1 h compared to 0 h (SD rats [6]): 45.2%
